# ASAP1 inh: ASAP1 ArfGAP inhibition; Q9ULH1; ASAP1-stimulated ARF1 GTP hydrolysis, GDP FP detection; inhibition, % at 16.5 µM; 360,000 tested, 0.19% active; in the data active = inhibition above about 25%;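 note: 0% = vehicle with enzyme and substrate and 100% = no enzyme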
# Target sequence (Q9ULH1 325-724 limits assumed): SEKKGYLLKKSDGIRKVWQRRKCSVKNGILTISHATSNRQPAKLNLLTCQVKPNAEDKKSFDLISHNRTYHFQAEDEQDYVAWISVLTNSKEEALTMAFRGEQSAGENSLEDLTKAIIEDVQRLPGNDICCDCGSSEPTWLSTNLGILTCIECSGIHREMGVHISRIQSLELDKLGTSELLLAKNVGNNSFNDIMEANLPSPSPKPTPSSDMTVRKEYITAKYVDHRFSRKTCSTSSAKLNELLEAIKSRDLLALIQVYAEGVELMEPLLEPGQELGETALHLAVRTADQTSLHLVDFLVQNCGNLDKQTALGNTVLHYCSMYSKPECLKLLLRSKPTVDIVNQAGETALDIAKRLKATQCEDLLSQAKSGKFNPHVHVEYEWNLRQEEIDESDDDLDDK
# IMP-1 inh-1: inhibitors of Pseudomonas aeruginosa IMP-1 metallo-beta-lactamase; purified IMP-1, nitrocefin hydrolysis, epi-absorbance fluorescence; inhibition, % at 5.6 µM; 290,000 tested, 0.45% active; AID 1556;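 active = inhibition above the mean plus 3 SD of all compounds in the same screening run, cut at about 4.5% in these data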;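 note: 0% = IMP-1 with DMSO and 100% = DMSO wells lacking enzyme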
#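 System: purified IMP-1 / Input: IMP-1 dispensed at 0.2 nM / Medium: 50 mM HEPES pH 7.1, 50 µM ZnSO4, 0.05% Brij 35 / Timing: 15 min enzyme–compound preincubation, then 25 min nitrocefin reaction, 25 °C / Technique: plate fluorescence quenching by hydrolysis product, ex 480/em 530 nm / Repeats: singlicate testing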
# PHOSPHO1 inh: inhibitors of human PHOSPHO1 phosphatase | recombinant PHOSPHO1, absorbance phosphatase assay | 290,000 tested, 1.1% active | inhibition, % at 13.3 µM | Q8TCT1 | AID 1565; in the data active = inhibition above about 60%
# Target sequence (Q8TCT1 whole entry, looked up): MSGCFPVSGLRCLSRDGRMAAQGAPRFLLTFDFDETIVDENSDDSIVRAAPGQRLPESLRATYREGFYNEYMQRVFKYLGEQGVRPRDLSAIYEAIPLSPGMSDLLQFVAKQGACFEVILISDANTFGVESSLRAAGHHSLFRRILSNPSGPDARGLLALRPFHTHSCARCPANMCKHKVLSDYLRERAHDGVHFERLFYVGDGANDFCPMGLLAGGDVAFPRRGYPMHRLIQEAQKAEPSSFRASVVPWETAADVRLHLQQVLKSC
# ARFGAP1 inhibitor: inhibits rat ARF GTPase activating protein 1; Q62848; Arfgap1-stimulated ARF1 GTP hydrolysis, GDP FP detection; inhibition, % at 16.5 µM; 360,000 tested, 0.26% active;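 active = inhibition above a per-plate limit, mean inhibition of low control wells plus 3 SD, cut at about 25% in these data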;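 note: 0% = DMSO wells with enzyme and 100% = wells lacking Arfgap1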
#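 Replicates: Single well per compound | Assay system: Truncated rat Arfgap1 GAP domain | Control set: No-Arfgap1 wells (100%) versus DMSO full-reaction wells (0%) | Times: Enzyme reaction 120 min at 25 °C after 20 min preincubation | Reagent: Human ARF1(Δ1-17)-GTP substrate | Measured by: Tracer-displacement fluorescence polarization with EDTA stop, 620/688 nm | Measure: Percent inhibition of Arfgap1-stimulated GTP hydrolysis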
# VIM-2 inhibitor: blocks Pseudomonas aeruginosa VIM-2 metallo-beta-lactamase; purified VIM-2, nitrocefin hydrolysis, epi-absorbance fluorescence; inhibition, % at 5.6 µM; 290,000 tested, 0.89% active; AID 1527;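 active = inhibition above the mean of all tested compounds plus 3 SD, cutoff set per screening run, cut at about 7.5% in these data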;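 note: red hydrolysis product quenches plate fluorescence so inhibitors raise well fluorescence; 0% = enzyme with DMSO and 100% = DMSO without enzyme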
# Calb FLC: C. albicans growth modulation with fluconazole; C. albicans CaCi-2 + fluconazole, Alamar Blue growth, 48 h; growth inhibition, % (no concentration beside the values); 300,000 tested, 0.57% active;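 active = growth inhibition above about 58% in most replicates, limit read from the data, passing the limit was not always enough; inconclusive = exactly half the replicates above a set limit; inactive = most replicates below a set limit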;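 note: all wells also contain fluconazole at 8 µg/ml as a sub-toxic cotreatment; 0% = median of DMSO wells and 100% = median of geldanamycin control wells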
# IMP-1 inh-2: selectivity counter-screen for VIM-2 inhibitors: IMP-1 metallo-beta-lactamase inhibitors | inhibition, % at 5.6 µM | 1,300 tested, under 10 active | purified IMP-1, nitrocefin hydrolysis, epi-absorbance fluorescence | shares compounds with VIM-2 inhibitor; call rule not given here;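 note: 0% = enzyme with vehicle and 100% = vehicle without enzyme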
# VIM-2 FRET inh: counter-screen for VIM-2 inhibitors: epi-absorbance artifacts via FRET. shares compounds with VIM-2 inhibitor. purified VIM-2, CCF2 FRET substrate hydrolysis. inhibition, % at 5.6 µM. 1,300 tested, 23% active. AID 1857;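 active = inhibition above the mean of all tested compounds plus 3 SD, cut at about 19% in these data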;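 note: 0% = VIM-2 plus DMSO and 100% = no enzyme wells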
# TEM-1 inh: blocks E. coli TEM-1 beta-lactamase in VIM-2 selectivity screen. shares compounds with VIM-2 inhibitor. Purified TEM-1, nitrocefin hydrolysis, epi-absorbance fluorescence. inhibition, % at 5.6 µM. 1,300 tested, 3% active;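 active = inhibition above that campaign's mean inhibition plus 3 SD, cut at about 0.46% in these data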;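 note: 0% = TEM-1 with DMSO and 100% = TEM-1 with 100 µM potassium clavulanate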
# VIM-2 confirm 2: confirmation of P. aeruginosa VIM-2 metallo-beta-lactamase inhibitors. 1,300 tested, 96% active. shares compounds with VIM-2 inhibitor. inhibition, % at 5.6 µM. purified VIM-2, nitrocefin hydrolysis, epi-absorbance;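 active = inhibition of the VIM-2 beta-lactamase enzyme above about 11% from the earlier first-round screen, limit read from the data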;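 note: 0% = VIM-2 with DMSO and 100% = buffer wells without enzyme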
# * = called active by the depositor; ? = inconclusive; nt = no result shown. Rows were chosen to be rich in hits. Some 2.6% of all compounds tested hit in one or more screens of this group.
SMILES,ASAP1 inh,IMP-1 inh-1,PHOSPHO1 inh,ARFGAP1 inhibitor,VIM-2 inhibitor,Calb FLC,IMP-1 inh-2,VIM-2 FRET inh,TEM-1 inh,VIM-2 confirm 2
COc1ccccc1/C=N/Nc1cc(C)nc2ccc(C)cc12,-9,-3,14,-10,-3,1,nt,nt,nt,nt
Nc1nc2c(ncn2[C@@H]2O[C@H](C(=O)NC3CCCCC3)[C@@H](O)[C@H]2O)c(=O)[nH]1,-17,nt,nt,1,nt,nt,nt,nt,nt,nt
Clc1ccc2nc(N3CCNCC3)nc(-c3ccccc3)c2c1,3,2,27,-9,12*,-21,-3,-3,-6,17*
Nc1ccn([C@@H]2O[C@H](C(=O)NCC(=O)N3CCOCC3)[C@@H](O)[C@H]2O)c(=O)n1,-7,nt,nt,-9,nt,nt,nt,nt,nt,nt
CCc1nc2cc(C)nn2c2nc3ccccc3n12,9,0,-17,-1,16*,1,-3,4,-5,26*
CCc1ccc(/C=N/Nc2ncnc3nc[nH]c23)cc1,4,-3,32,9,15*,13,-3,-15,-1,43*
Cc1ccccc1C(=O)c1cccn1CC(=O)NC1CCCC(C)C1C (configuration not stated),-2,-2,17,-4,-1,-8,nt,nt,nt,nt
Cc1cc(N2CCN(c3ccccc3)CC2)n2nnnc2n1,-10,-3,-4,0,-4,6,nt,nt,nt,nt
Cc1ccc2c(c1)c1nc3ccccc3nc1n2C,1,1,14,8,14*,-1,-1,1,-4,16*
COc1ccc(NC(=O)CN2CCN(Cc3ccc4c(c3)OCO4)CC2)cc1OC,7,-3,13,0,-2,1,nt,nt,nt,nt
COc1ccc(NC(=O)COc2cccc3c2CCN(Cc2cccnc2)C3=O)c(OC)c1,-1,0,-5,15,14*,-4,-2,-5,-5,23*
O=C1NC[C@H](CCCCN2C[C@H](Cc3ccc(O)cc3)N(CCc3ccc(O)cc3)C(=O)C2=O)N(Cc2ccccc2)C1=O,3,nt,nt,3,nt,nt,nt,nt,nt,nt
Cc1cc(C)cc(N2CC(O)=C(c3nc4ccccc4c(=O)[nH]3)C2=N)c1,-2,-1,53,-1,1,-14,nt,nt,nt,nt
CCN(CC)CCCNc1nc(SC)nc2sc3c(c12)CCN(C)C3,nt,-1,23,nt,13*,-14,-3,-2,-5,21*
COC(=O)c1ccc(N)c2c(N)ccc(C(=O)OC)c12,0,nt,nt,5,nt,nt,nt,nt,nt,nt
C[C@H](c1ccccc1)N1C[C@@H](COCc2ccccc2)Oc2cccc(N3CCCC3)c2S1(=O)=O,-16,nt,nt,-10,nt,nt,nt,nt,nt,nt
[O-]c1n[n+](-c2ccc(Cl)cc2)cc2ccccc12,0,-2,2,-2,19*,-23,-3,-11,0,2
Cc1c(OCC(=O)N2CCC(C(N)=O)CC2)ccc2c1oc(=O)c1ccccc12,8,-4,34,12,23*,-1,-4,-1,-12,31*
Cc1cccn2c(=O)c3cc(C(=O)NC4CCCC4)n(C)c3nc12,-7,-1,13,0,14*,1,-2,-3,-6,22*
Cc1nnc2ccc(-c3cccc(NS(C)(=O)=O)c3)nn12,0,0,40,5,2,-8,nt,nt,nt,nt
CCCCNC(=O)C[C@H]1C[C@@]2(C(=O)OC)C(=C[C@H](COCc3ccccc3)O[C@@H]2C)N(CCC2=CCCCC2)C1=O,12,nt,nt,3,nt,nt,nt,nt,nt,nt
C=CCN=C1NC(c2ccc(Cl)cc2)C(C(=O)OC)=C(C)N1Cc1ccccc1C(F)(F)F (configuration not stated),8,nt,nt,0,nt,nt,nt,nt,nt,nt
CCN(CC)CCOc1ncnc2c1oc1ccccc12,-11,0,7,3,15*,-4,-3,1,-5,14*
COc1ccc(Cn2c(=O)[nH]c3cc(C(=O)Nc4ccc(N5CCN(C)CC5)cc4)ccc32)cc1,11,-2,-16,14,16*,6,-2,-5,-5,42*
CCCn1c(=N)c(S(=O)(=O)c2ccc(F)cc2)cc2c(=O)n3cccc(C)c3nc21,0,-1,8,-2,13*,-4,-1,-4,2.9*,27*
SMILES,ASAP1 inh,IMP-1 inh-1,PHOSPHO1 inh,ARFGAP1 inhibitor,VIM-2 inhibitor,Calb FLC,IMP-1 inh-2,VIM-2 FRET inh,TEM-1 inh,VIM-2 confirm 2
Cc1cc(NCCc2c[nH]c3ccccc23)ccc1Nc1cccnc1,8,nt,nt,5,nt,nt,nt,nt,nt,nt
Cc1cccc(C)c1NC(=O)C1c2ccccc2OCC(=O)N1Cc1cccnc1 (configuration not stated),-10,nt,nt,6,nt,nt,nt,nt,nt,nt
N#C/C=C1/NC(=O)c2ccccc2S1,5,0,-25,2,9.1*,-5,nt,nt,nt,nt
Cc1nn2c(NCCCN(C)C)c3c(nc2c1-c1ccccc1)CCC3,-18,-3,15,2,14*,-15,-3,-5,-7,37*
COC(=O)/C=C1\OCc2cc(OCc3ccccc3)ccc21,3,nt,nt,-5,nt,nt,nt,nt,nt,nt
O=C(NCC1CCN(C(=O)C(=O)c2cccs2)CC1)c1ccc2c(c1)OCO2,3,nt,nt,15,nt,nt,nt,nt,nt,nt
CCOC(=O)C1CSCCS(=O)(=O)N1Cc1ccccc1C (configuration not stated),1,nt,nt,10,nt,nt,nt,nt,nt,nt
Cc1cccn2c(=O)c3cc(C(=O)NC4CCS(=O)(=O)C4)sc3nc12 (configuration not stated),4,-4,9,-2,15*,7,-3,0,-5,24*
CCN=C1NC(c2ccccc2C(F)(F)F)C(C(=O)OC)=C(C)N1Cc1ccc(C(F)(F)F)cc1 (configuration not stated),9,nt,nt,8,nt,nt,nt,nt,nt,nt
COc1ccc(OC)c(Nc2cc(C)nc3nc(C)nn23)c1,-11,-4,22,4,15*,-1,-3,-2,-4,30*
C=CCn1c(SCc2ccc(C#N)cc2)nnc1-c1cccc(OC)c1,0,-3,13,-5,0,-1,nt,nt,nt,nt
